Reference: ChEMBL document CHEMBL4145613, “Succinimide-Based Conjugates Improve IsoDGR Cyclopeptide Affinity to αvβ3 without Promoting Integrin Allosteric Activation” (J Med Chem, 2018)
Activity calls are given as the source filed them. No cut-off for these calls is given here. Numbered stars: 1 amine (or outer) side, 2 acyl side, 3 side chain; on linkers, the order of the positions; unused ones are H or OH. Bridge positions count the residues as written; N and C are the ends. Square brackets hold non-standard residues; d marks the D form. Peptide text beside a SMILES is read from it. * marks the point of attachment. X2 = O=C(O)CN1CCN(CC(=O)O)CCN(CC(=O)NCCN2C(=O)CC(*)C2=O)CC1; X1 = NC(=O)[C@H]1CC[C@H](CN2C(=O)CC(*)C2=O)CC1; Succinimide(1-Et,3-yl) = CCN1C(=O)CC(*)C1=O; βAsp = O=C(O)[C@H](CC(=O)[*:2])N[*:1]

Tests used:
Integrin alpha-V/beta-3 [1] = molecular target: T1, Integrin alpha-V/beta-3 (Homo sapiens, UniProt P05106+P06756); assay: Binding affinity to integrin alphaVbeta3 receptor in human MSR3 cell membranes incubated for 2 hrs by Tr-NOESY NMR spectroscopy
Integrin alpha-V/beta-3 [2] = molecular target: T1, Integrin alpha-V/beta-3; assay: Binding affinity to integrin alphaVbeta3 receptor in human MSR3 cell membranes assessed as change in STD spectra incubated for 2 hrs by NMR spectroscopy relative to untreated control
Summary of the method: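 Saturation transfer difference NMR used ligand at 1 mM with native membranes prepared from MSR3 melanoma cells (75-125 x10^6 cells). These cells express high αvβ3, as checked by FACS. Ligand protons nearest the receptor were identified from transferred saturation.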

Integrin alpha-V/beta-3 [3] = molecular target: T1, Integrin alpha-V/beta-3; assay: Allosteric activation of integrin alphaVbeta3 receptor in human MSR3 […] assessed as increase in anti-beta3 LIBS integrin antibody AP5 binding at 500 uM incubated for 90 mins by flow cytometry; type: cell-based; conditions: 1.5 h
Integrin alpha-V/beta-3 [4] = molecular target: T1, Integrin alpha-V/beta-3; assay: Binding affinity to integrin alphaVbeta3 receptor in EDTA pre-treated human MSR3 cell membranes incubated for 2 hrs by Tr-NOESY NMR spectroscopy
Summary of the method: (§1)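 Ligand (1 mM) NMR-observed with native membranes prepared from human melanoma MSR3 cells (75-125 x10^6 cells), whose high αvβ3 expression was confirmed by FACS. Line 1 used saturation transfer difference (STD) to map the ligand protons closest to the receptor. Line 2 used transferred NOE, comparing NOEs with and without membranes.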

Integrin alpha-V/beta-3 [5] = molecular target: T1, Integrin alpha-V/beta-3; assay: Binding affinity to human integrin alphaVbeta3 receptor using acetyl-CisoDGRCGVRSSSRTPSDKY-bio probe and streptavidin-peroxidase conjugate incubated for 3 hrs by competitive binding assay; type: protein-complex assay
Summary of the method: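 Ki reported with its standard error from several independent experiments, each run in duplicate. Groups were compared by one-way ANOVA with Dunnett's post-test.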

Integrin alpha-V/beta-3 [6] = molecular target: T1, Integrin alpha-V/beta-3; assay: Allosteric activation of integrin alphaVbeta3 receptor in human MSR3 […] assessed as increase in anti-beta3 LIBS integrin antibody AP5 binding at 5 uM incubated for 90 mins by flow cytometry; type: cell-based; conditions: 1.5 h
Integrin alpha-V/beta-3 [7] = molecular target: T1, Integrin alpha-V/beta-3; assay: Binding affinity to integrin alphaVbeta3 receptor in EDTA pre-treated human MSR3 cell membranes incubated for 2 hrs by NMR spectroscopy; summary of the method: as §1
Integrin alpha-V/beta-3 [8] = molecular target: T1, Integrin alpha-V/beta-3; assay: Allosteric activation of integrin alphaVbeta3 receptor in human MSR3 […] assessed as increase in monoclonal antibody LM609 binding at 500 uM incubated for 90 mins by flow cytometry; type: cell-based; conditions: 1.5 h

| SMILES | Activity (Integrin alpha-V/beta-3 [3]) | Ki (Integrin alpha-V/beta-3 [5]) [nM] | also measured |
| --- | --- | --- | --- |
| N=C(N)NCCC[C@@H]1NC(=O)CNC(=O)[C@H](CC(=O)O)NC(=O)[C@@H](N)CSSC[C@@H](C(=O)O)NC1=O (H-CDGRC-OH; disulfide 1-5) |  |  | Activity (Integrin alpha-V/beta-3 [1]): inactive; Activity (Integrin alpha-V/beta-3 [2]): inactive |
| N=C(N)NCCC[C@@H]1NC(=O)CNC(=O)C[C@@H](C(=O)O)NC(=O)CNC(=O)[C@H](CS)NC(c2ccccc2)C(=O)NC1=O (stereo not given in full) | Not Active |  |  |
| N=C(N)NCCC[C@@H]1NC(=O)CNC(=O)C[C@@H](C(=O)O)NC(=O)CNC(=O)[C@H](CSC2CC(=O)N(C[C@H]3CC[C@H](C(N)=O)CC3)C2=O)NC(=O)CNC1=O (stereo not given in full) (GRGC(X1)GD-OH; lactam N-6) | Not Active | 19.9 | Activity (Integrin alpha-V/beta-3 [1]): > 50%; Activity (Integrin alpha-V/beta-3 [4]): inactive; Activity (Integrin alpha-V/beta-3 [2]): > 50%; Activity (Integrin alpha-V/beta-3 [6]): Not Active; Activity (Integrin alpha-V/beta-3 [7]): inactive |
| N=C(N)NCCC[C@@H]1NC(=O)CNC(=O)C[C@@H](C(=O)O)NC(=O)[C@H](CS)NC(=O)CNC(=O)CNC1=O (GRGGCD-OH; lactam N-6) | Not Active |  |  |
| N=C(N)NCCC[C@@H]1NC(=O)CNC(=O)C[C@@H](C(=O)O)NC(=O)CNC(=O)[C@H](CSC2CC(=O)N(CCNC(=O)CN3CCN(CC(=O)O)CCN(CC(=O)O)CC3)C2=O)NC(=O)CNC1=O (stereo not given in full) (GRGC(X2)GD-OH; lactam N-6) | Not Active | 21.6 | Activity (Integrin alpha-V/beta-3 [6]): Not Active |
| N=C(N)NCCC[C@@H]1NC(=O)CNC(=O)C[C@@H](C(=O)O)NC(=O)[C@H](CS)NCC(=O)NC(=O)C(c2ccccc2)NC1=O (stereo not given in full) | Not Active |  |  |
| N=C(N)NCCC[C@@H]1NC(=O)CNC(=O)C[C@@H](C(=O)O)NC(=O)[C@H](CS)NC(=O)CNC1=O (GRGCD-OH; lactam N-5) | Not Active |  |  |
| N=C(N)NCCC[C@@H]1NC(=O)CNC(=O)C[C@@H](C(=O)O)NC(=O)CNC(=O)[C@H](CS)NC(=O)CNC1=O (GRGCGD-OH; lactam N-6) | Not Active |  | Activity (Integrin alpha-V/beta-3 [8]): Not Active |
| CCN1C(=O)CC(SC[C@@H]2NC(=O)CNC(=O)[C@H](CCCNC(=N)N)NC(=O)CNC(=O)C[C@@H](C(=O)O)NC(=O)CNC2=O)C1=O (stereo not given in full) (GRGC(Succinimide(1-Et,3-yl))GD-OH; lactam N-6) | Not Active | 26.5 | Activity (Integrin alpha-V/beta-3 [1]): > 50%; Activity (Integrin alpha-V/beta-3 [2]): > 50%; Activity (Integrin alpha-V/beta-3 [6]): Not Active |
| N=C(N)NCCC[C@@H]1NC(=O)CNC(=O)C[C@@H](C(=O)O)NC(=O)[C@@H](N)CSSC[C@@H](C(=O)O)NC1=O (H-C[βAsp]GRC-OH; disulfide 1-5) | Not Active |  |  |
| N=C(N)NCCC[C@@H]1NC(=O)[C@H](CS)NC(=O)[C@@H](Cc2ccccc2)NC(=O)[C@H](CC(=O)O)NC(=O)CNC1=O (cyclo(RGD[dF]C)) |  | 6.3 |  |
